Vif inh: blocks HIV Vif function. HEK293T cells, Vif self-association by quenched fluorescence, imaging, 24 h. inhibition, % at 7.49 µM. hit rate 0.35% among 340,000. AID 602346; in the data active means inhibition above about 50%, passing the limit was not always enough; inconclusive means no clear call, values can overlap the other calls; inactive means below about 31%
Casp6 inh: blocks human caspase-6 cleavage activity. P55212. purified caspase-6, Z-VEID-R110 cleavage fluorescence. hit rate 0.53% among 350,000. inhibition, % at 12.5 µM;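 active means mean inhibition across replicates at least about 35%, with every replicate also reaching that limit, limit read from the data; inconclusive means only one of the two criteria met; inactive means neither criterion met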;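 further: 0% = median of neutral control wells and 100% = no fluorescence left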
Target sequence (P55212 24-179 limits assumed): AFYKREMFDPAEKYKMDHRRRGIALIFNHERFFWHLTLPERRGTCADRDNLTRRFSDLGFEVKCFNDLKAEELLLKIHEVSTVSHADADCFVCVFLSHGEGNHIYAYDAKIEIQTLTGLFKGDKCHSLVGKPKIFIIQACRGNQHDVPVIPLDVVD
Target sequence (P55212 194-293 limits assumed): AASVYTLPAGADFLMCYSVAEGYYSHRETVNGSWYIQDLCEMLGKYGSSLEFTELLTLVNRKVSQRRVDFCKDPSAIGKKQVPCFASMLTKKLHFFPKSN
Myeloid diff 2: promotes myeloid progenitor differentiation; ER-HoxA9 myeloid progenitors, lysozyme-GFP differentiation, flow cytometry; hit rate 1% among 360,000; calls only at 10 µM;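 active means normalized GFP-positive differentiation at or above the plate's own cutoff, the solvent-only control mean plus 3 SD; inconclusive means no clear call, values can overlap the other calls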;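 further: cells exposed to compound for four days before flow analysis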
T cell modulator: T cell immune modulators affecting CD8 T cell-vesicle binding; hit rate 0.068% among 330,000; 2C CD8+ T cell-vesicle binding, flow cytometry; stronger effect = lower value; response (vesicle binding), % at 7 µM; AID 2052;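 active means response, share of CD8 T cells binding vesicles, and their 90th percentile fluorescence all below set limits, cut at about 80% in these data, passing the limit was not always enough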;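 further: values below 100% mean blocked vesicle binding to the CD8+ T cells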
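Also added: QL9-peptide-loaded Drosophila micro-vesicles bearing Ld, ICAM-1 and B7-1; Test system: purified 2C TCR transgenic mouse naive CD8+ T cells; Measured by: cytometric PE anti-B7-1 and Alexa647 anti-CD8 signals after 1% paraformaldehyde fixation; Timing: binding step 1.5 h, 37 °C, antibody labelling 20 min, ice.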
Numbers without * were called inactive; i = inactive; ? = inconclusive; nt = not tested or not shown; + = active, no number. The list is not random: actives were taken first. Their share in the collection is about 1.4%.

SMILES	Vif inh	Casp6 inh	Myeloid diff 2	T cell modulator
COC(=O)[C@H]1C[C@@]2(O)CN(S(=O)(=O)c3ccc(C)cc3)C[C@@]2(OC(=O)NCc2ccccc2F)C[C@H]1C(=O)OC	6.5	0.0	+	nt
COc1ccc(C2c3cc(OC)c(OC)cc3CCN2C(=O)c2ccccc2)cc1OC (configuration not stated)	8.7	1.8	i	248.4
CCCNC(=O)[C@@]1(Sc2ccc(C)cc2)CC(=O)N(C2CCCCC2)[C@@H]1c1ccc(CO)cc1I	nt	-0.3	nt	nt
C[C@H](CO)N1C[C@H](C)[C@@H](CN(C)C(=O)Nc2ccc(F)cc2)Oc2ccc(NS(=O)(=O)c3ccccc3)cc2CC1=O	nt	0.3	nt	nt
C=CCNC(=S)N1CCC2CC1c1c(Cl)cccc12 (configuration not stated)	nt	-3.9	i	nt
CCOC(=O)CC(=O)CSc1ccc2nnc(-c3ccc(C)cc3)n2n1	-4.5	nt	+	460.0
Cc1cccc(C(=O)N2CCC(=O)N(C(COCc3cccc(C(F)(F)F)c3)Cc3ccccc3)CC2)c1 (configuration not stated)	12.2	1.8	+	488.4
Cc1ccc(NC(=O)CCC(=O)Nc2nnc(C3CCCCC3)s2)cc1	6.6	0.8	+	423.7
OC(c1ccc(F)cc1)c1ncc(-c2ccccc2F)[nH]1 (configuration not stated)	nt	38.5*	i	nt
O=C1/C(=C/c2ccco2)SC(=S)N1CC1CCCO1 (configuration not stated)	nt	61.1*	i	173.3
Brc1ccc(C2Nc3cccc4cccc(c34)N2)cc1	8.3	1.7	+	nt
Cc1ccc(C(=O)N/N=C\c2ccc(OC(=O)c3cccc(F)c3)cc2)cn1	-30.9	47.4*	i	191.2
Cc1cccc2cc(C#N)c(SCC(=O)Nc3ccccc3N3CCOCC3)nc12	7.6	nt	+	0.0
COc1ccc2c(c1)c(=O)oc1c(C)c(OC(C)C(=O)N[C@@H](Cc3c[nH]c4ccc(O)cc34)C(=O)O)ccc12 (some centres not stated)	2.2	38.9*	i	i
O=C(CSc1nnnn1-c1ccc(O)cc1)NC1CCCCC1	9.8	-4.0	i	196.4
COc1ccc(CCNC(=O)COc2ccc3c(C)cc(=O)oc3c2)cc1	8.4	-0.6	i	419.5
CCOCCCNc1nc2c(C)cccn2c(=O)c1/C=C1\SC(=S)N(CC(C)C)C1=O	-5.4	nt	+	403.5
Cc1[nH]n(-c2ccccc2)c(=O)c1C(=O)c1ccccc1	-1.4	0.1	i	442.3
O=C(C[C@@H]1CC[C@H]2[C@@H](COC[C@@H](O)CN2C(=O)c2ccc(F)cc2)O1)NC1Cc2ccccc2C1	nt	1.6	nt	nt
CCOC(=O)c1cc(OC(=O)c2ccccc2OC)n(-c2ccccc2)n1	77.6*	1.5	i	260.1
O=C(C[C@H]1CC[C@@H](NC(=O)CCN2CCCCC2)[C@H](CO)O1)Nc1ccccc1	nt	-3.4	nt	nt
CC=Cc1ccc2n(c1=O)C[C@H]1[C@H](CO)[C@@H](C(=O)NCCN3CCCC3)N(C(=O)NC(C)C)[C@@H]21 (mixture of isomers)	nt	-73.2	nt	nt
CC(C)(C)c1ccc(S(=O)(=O)NCCc2ccncc2)cc1	-5.5	nt	i	627.0
CCCC(=O)Nc1ccc2c(c1)C(=O)N(C)[C@@H]1CC[C@@H](CC(=O)Nc3ccccc3)O[C@H]1CO2	nt	-0.5	nt	nt
Cc1ccc(S(=O)(=O)Nc2ccc3c(c2)C(=O)N([C@H](C)CO)C[C@H](C)[C@@H](CN(C)C(=O)Nc2ccc(C(F)(F)F)cc2)O3)cc1	nt	2.9	+	173.0
SMILES	Vif inh	Casp6 inh	Myeloid diff 2	T cell modulator
CCOC(=O)C1(Cc2ccccc2)CCN(Cc2csc(C(C)=O)c2)CC1	119.0*	nt	i	104.9
COCc1cn([C@@H]2C[C@@H]3O[C@@H](CO)CC[C@@H]3O[C@@H]2CCc2ccc(-c3ccc(OC)cc3)cc2)nn1	nt	-4.0	nt	nt
COCC#Cc1cnc2c(c1)C(=O)N([C@H](C)CO)C[C@H](C)[C@@H](CN(C)Cc1ccccc1F)O2	nt	1.7	nt	nt
O=C(O)C[C@@H]1C[C@H]2c3cc(NC(=O)C4CCOCC4)ccc3O[C@H]2[C@@H](CO)O1	nt	0.8	nt	nt
CCOC(=O)c1sc2ccccc2c1OC(=O)c1ccccc1OC	18.4	2.0	i	236.6
CN1CCN(C(=O)CSc2nc(-c3cccs3)ccc2C#N)CC1	6.2	nt	+	501.4
CC(=O)N1CCN(c2ccc(NC(=O)c3ccc([N+](=O)[O-])o3)cc2Cl)CC1	57.4*	4.8	nt	317.9
N#C/C(=C\c1ccccc1)C(=O)NC1CC1	3.6	3.5	i	165.3
O=C(C1CC1)N1CC2(C1)[C@H](c1ccccc1)[C@H](CO)N2C(=O)CC1CC1	nt	1.4	nt	nt
COc1cc(/C=C2\CCCc3c2nc2ccccc2c3C(=O)O)cc(Br)c1O	-2.1	1.9	nt	708.3
Cc1ccc(-n2nnnc2SCC(=O)NC2CC2)cc1C	20.2	57.1*	i	305.2
O=C(NCC[C@@H]1CC[C@@H](NS(=O)(=O)c2ccc(F)cc2)[C@@H](CO)O1)Nc1ccc(F)cc1	nt	-2.9	nt	nt
CCOC(=O)C1(CCOc2ccccc2)CCN(CC=C(C)C)CC1	-3.2	-0.4	+	195.4
CC(=O)Oc1cc(O)c2c(=O)c(OC(C)=O)c(-c3ccc(OC(C)=O)c(OC(C)=O)c3)oc2c1	-14.4	nt	i	65.3*
COc1ccc(-n2c(O)c(/C=N/NS(=O)(=O)c3ccc(C)c([N+](=O)[O-])c3)c3ccccc3c2=O)cc1OC	8.4	25.6	i	276.1
CN(C(=O)CSc1nc2ccccc2c(=O)n1-c1ccccc1F)C1CCS(=O)(=O)C1 (configuration not stated)	62.2*	-0.1	i	242.9
COc1cc(-c2cc(=O)c3c(O)c(OC)c(OC)c(O)c3o2)ccc1O	62.4*	16.8	i	262.8
Cc1onc(-c2c(Cl)cccc2Cl)c1C(=O)Nc1ccc2c(c1)OCCO2	17.3	nt	i	324.5
CCn1c(CNC(=O)c2ccccc2F)nnc1SCC(=O)NC1CCCCC1	-15.2	-0.3	i	223.6
CC(C)(C)OC(=O)N1CCC2(CC1)Oc1ccc(F)cc1C(=O)C21CC(c2ccc(Cl)cc2)=NO1 (configuration not stated)	nt	nt	nt	549.1
COc1ccc2c3c(n(C)c2c1)[C@@H](CO)N(C(=O)C1CC1)CC31CN(C)C1	nt	-1.3	nt	nt
C[C@H]1CN([C@@H](C)CO)C(=O)c2cc(C#CC3CC3)cnc2O[C@@H]1CN(C)C(=O)c1ccc(F)cc1	nt	1.5	nt	nt
CC(C)C#Cc1ccc2c(c1)O[C@@H](CN(C)C(=O)c1cccc(F)c1)[C@@H](C)CN([C@H](C)CO)S2(=O)=O	nt	0.8	nt	nt
COc1nc(C)c2cc(C)oc2n1	-1.7	51.3*	i	181.0
C[C@@H]1CCCCO[C@@H](CN(C)C(=O)NC2CCCCC2)[C@H](C)CN([C@H](C)CO)C(=O)c2cc(NC(=O)NC3CCCCC3)ccc2O1	nt	-1.7	nt	nt
CCC(=O)N1CCN(c2ccc(NC(=O)c3ccc([N+](=O)[O-])o3)cc2Cl)CC1	65.6*	6.3	?	nt
CCCN1C(=O)/C(=C/c2c(NCCCOCC)nc3c(C)cccn3c2=O)SC1=S	0.9	nt	+	nt
C=CCNC(=O)CSCc1ccc(Br)cc1	11.0	5.9	+	710.3
COC(=O)c1cc2ccccc2c(-c2c(OC)c(C(=O)OC)cc3ccccc23)c1OC	-21.4	nt	+	908.1
